# Published values from different studies.
# Target: cAMP-dependent protein kinase catalytic subunit alpha (PRKACA, Homo sapiens, UniProt P17612)
Structure (SMILES),assay,conditions,remaining binding
CN(C)c1nccc(-c2cnn3ncccc23)n1,binding,1 µM,100%
c1ccc(N2CCN(Cc3nc4ccccc4[nH]3)CC2)nc1,"cell-free assay, competition with immobilised ligand",1 µM,91%
N#Cc1ccccc1CSc1nnc2c(n1)[nH]c1ccccc12,"binding, competition with immobilised ligand",10 µM,72%
CC1CCCN1c1nccc(-c2cnn3ncccc23)n1 (stereo not drawn),binding,1 µM,100%
O=C(N1CCS(=O)(=O)CC1)N1C[C@H](c2ccc(OC(F)(F)F)cc2)C[C@H](c2nc(C3CC3)no2)C1,"cell-free assay, competition with immobilised ligand",1 µM,100%
C[C@@H]1CCN(c2nccc(-c3cnn4ncccc34)n2)C1,binding,1 µM,100%
O=C(c1ccc(Nc2ncc(Cl)c(-c3cc4ccccc4s3)n2)cc1)N1CCC(N2CCCC2)CC1,"binding, competition with immobilised ligand",1 µM,90%
C[C@@H]1CN(c2ccc3ncc(-c4ccc5[nH]nc(C6CC6)c5c4)n3n2)C[C@H](C)O1,"binding, competition with immobilised ligand",50 nM,88%
COc1ncc2cc3ccccc3nc2c1C#N,"cell-free assay, competition with immobilised ligand",5 µM,100%
Cc1cnc(Nc2ccc(C(=O)N3CCC(N4CCCC4)CC3)cc2)nc1-c1cc2ccccc2s1,"binding, competition with immobilised ligand",1 µM,67%
O=C(Nc1c[nH]nc1C(=O)NC1CCNCC1)c1cc(F)cc(F)c1,"binding, competition with immobilised ligand",1 µM,100%
O=C(O)c1cc(-c2ccc(C3CCNCC3)cc2)c2ccc(-c3ccc(C(F)(F)F)cc3)cc2c1,"cell-free assay, competition with immobilised ligand",1 µM,100%
c1cnn2ncc(-c3ccnc(N4CCC45COC5)n3)c2c1,binding,1 µM,100%
O=C(N[C@H]1CCCCC/C=C\C2C[C@@]2(C(=O)O)NC(=O)[C@@H]2C[C@@H](Oc3ccncc3)CN2C1=O)OC1CCCC1 (stereo partly drawn),"cell-free assay, competition with immobilised ligand",1 µM,92%
COc1cnc(Nc2cccc(S(N)(=O)=O)c2)nc1N1CCN(c2ccccc2)CC1,"binding, competition with immobilised ligand",1 µM,100%
Cc1c(NC(=O)c2cc(C(N)=O)nc3cc(F)ccc23)c(C(F)(F)F)nn1Cc1ccc(C#N)cc1,"cell-free assay, competition with immobilised ligand",1 µM,78%
CNC(=O)[C@@H]1CC[C@@H](n2c(-c3ccc4cnccc4c3)nc3ccc(C(=O)NCc4cccc(C(N)=O)c4)cc32)C1,"binding, competition with immobilised ligand",1 µM,100%
FC(F)(F)Oc1cccc(-c2cnc3ccc(-c4ccncc4)nn23)c1,"cell-free assay, competition with immobilised ligand",5 µM,91%
Nc1ncc2c(n1)-c1c([nH]c3ccc(C#CC4CC4)cc13)CCCC2,"binding, competition with immobilised ligand",1 µM,86%
O=C(Nc1ccc(Oc2ccc(F)cc2)cc1)N1CCc2ncccc2[C@H]1c1ccc(F)cc1,"cell-free assay, competition with immobilised ligand",1 µM,95%
O=C(c1ccc(Nc2ncc(Cl)c(-c3ccc(Cl)s3)n2)cc1)N1CCC(N2CCCC2)CC1,"binding, competition with immobilised ligand",1 µM,97%
